One assay concerns Neisseria gonorrhoeae. Nature of the assay: Antibacterial activity against Neisseria gonorrhoeae ATCC 49226 by broth microdilution assay. Format: functional. The procedure, abridged:
(§1)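 Samples reconstituted in a small volume of sterile DMSO and diluted in the appropriate medium immediately before testing by established broth microdilution. MIC taken as the lowest concentration that inhibited all visible growth of the test organism (optically clear wells). Assays were repeated on separate days.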

In another assay the test system is Enterobacter cloacae. Nature of the assay: Antibacterial activity against Enterobacter cloacae ATCC 13047 by broth microdilution assay. Format: functional, organism-based. The gist of the method: as §1
On the technique in general: Dilution methods test growth across graded concentrations, often in twofold steps.

The subject of a further assay is P388. Kind of assay: Cytotoxicity against mouse P388 cells. Format: functional.
The subject of the next assay is Cryptococcus neoformans. Nature of the assay: Antifungal activity against Cryptococcus neoformans ATCC 90112 by broth microdilution assay. Type of assay: functional, organism-based. The procedure, abridged:
as §1

A further assay deals with Enterococcus faecalis. Nature of the assay: Antibacterial activity against Enterococcus faecalis ATCC 29212 by broth microdilution assay. Format: functional, organism-based. The gist of the method: as §1
For a further assay, the system named is Micrococcus luteus. Kind of assay: Antibacterial activity against Micrococcus luteus Presque Isle 456 by broth microdilution assay. Format: functional, organism-based. The procedure, abridged:
as §1

The next assay has as its system Escherichia coli. Kind of assay: Antibacterial activity against Escherichia coli ATCC 25922 by broth microdilution assay. Type of assay: functional, organism-based. The procedure, abridged:
as §1

In a further assay the test system is Streptococcus pneumoniae. Nature of the assay: Antibacterial activity against Streptococcus pneumoniae ATCC 6303 by broth microdilution assay. Format: functional, organism-based. The gist of the method: as §1
The subject of a further assay is Staphylococcus aureus. Kind of assay: Antibacterial activity against Staphylococcus aureus ATCC 29213 by broth microdilution assay. Format: functional, organism-based. The gist of the method:
as §1

The test system of a further assay is Candida albicans. Nature of the assay: Antifungal activity against Candida albicans ATCC 90028 by broth microdilution assay. Type of assay: functional, organism-based. The procedure, abridged:
as §1

In assay [1] the test system is Stenotrophomonas maltophilia. Kind of assay: Antibacterial activity against Stenotrophomonas maltophilia ATCC 13637 by broth microdilution assay. Type of assay: functional, organism-based. The gist of the method: as §1

As a reminder, the MIC is the least concentration at which growth counts as inhibited.

Values after ≈ are worked out from the molar mass of the structure shown. Active and inactive are the calls of the source. No cut-off for these calls is given here.

As for `Cc1c(O)c2c(c(C)c1CCO)C[C@@](C)(CO)C2`, the outcome in the assay on Neisseria gonorrhoeae, in the assay with Enterobacter cloacae, in the assay on P388, in the assay with Cryptococcus neoformans, with Enterococcus faecalis and with Micrococcus luteus was inactive. In addition, the outcome (in the assay with Escherichia coli; in the assay on Streptococcus pneumoniae; with Staphylococcus aureus; in the assay with Candida albicans; in [1]) was inactive.

In the case of `Cc1c(O)c2c(c(C)c1CCO)C[C@](C)(CO)C2`, the result with Neisseria gonorrhoeae, with Enterobacter cloacae, with P388, with Cryptococcus neoformans, in the assay on Enterococcus faecalis and in the assay on Micrococcus luteus was inactive. Also, the outcome (in the assay with Escherichia coli; with Streptococcus pneumoniae; in the assay on Staphylococcus aureus; with Candida albicans; in assay [1]) was inactive.

Take `Cc1c(O)c2c(c(C)c1CCO)CC(C)(C)C2`: the outcome in the assay with Neisseria gonorrhoeae, in the assay with Enterobacter cloacae, in the assay with P388, with Cryptococcus neoformans, with Enterococcus faecalis and in the assay on Micrococcus luteus was inactive. The result (with Escherichia coli; with Streptococcus pneumoniae; in the assay on Staphylococcus aureus; with Candida albicans; in assay [1]) was inactive.

Consider `CC(=O)c1cccc2oc(=O)[nH]c12`, for which the outcome in the assay with Neisseria gonorrhoeae, with Enterobacter cloacae, in the assay on P388, in the assay with Cryptococcus neoformans, with Enterococcus faecalis and in the assay with Micrococcus luteus was inactive. For the same compound, the outcome (in the assay with Escherichia coli; in the assay with Streptococcus pneumoniae; in the assay with Staphylococcus aureus; in the assay on Candida albicans; in assay [1]) was inactive.

Turning to `C=C1[C@@H](O)[C@@H]2CC(C)(C)CC2=C(CO)C12CC2`, the result in the assay with Neisseria gonorrhoeae, in the assay with Enterobacter cloacae, in the assay on P388, with Cryptococcus neoformans, with Enterococcus faecalis and in the assay with Micrococcus luteus was inactive. Besides, the outcome (with Escherichia coli; in the assay with Streptococcus pneumoniae; with Staphylococcus aureus; in the assay with Candida albicans; in [1]) was inactive.

Compound `C=C1[C@@H](O)[C@@H]2C[C@](C)(CO)CC2=C(C)C12CC2` [COPRINASTATIN 1] showed an MIC in the assay on Neisseria gonorrhoeae of 32 µg/mL (≈ 137 µM). The outcome in the assay with Enterobacter cloacae, in the assay on Cryptococcus neoformans, in the assay on Enterococcus faecalis, in the assay with Micrococcus luteus, in the assay with Escherichia coli and in the assay with Streptococcus pneumoniae was inactive. Also, the result (in the assay on Staphylococcus aureus; with Candida albicans; in assay [1]) was inactive. Further, the EC50 in the assay with P388 (read-out: ED50 (the source's name)) is 5.3 µg/mL (≈ 22.6 µM).

Values taken from ChEMBL document CHEMBL1153741, “Antineoplastic agents. 556. Isolation and structure of Coprinastatin 1 from Coprinus cinereus” (2010).
